Among the data in PubChem BioAssay are outcome and inhibition values, retold here.

Calls of active or inactive are those of the source.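 The calls were made as follows: active = calcium signal cut by more than 3 SD below the full-agonist control yet still positive, in both repeats and the earlier primary screen; inactive = the rest.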

The target of this test is Short transient receptor potential channel 4 (Mus musculus) (UniProt Q9QUQ5). Briefly: blockers of DAMGO-evoked TRPC4 calcium flux – cell-based, Fluo4, HEK293 TRPC4beta/mu-opioid, confirmation (AID 2636). The following applies: at 10 µM; hits give high values. The essentials: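 Assay system: HEK293 cells stably co-expressing mouse TRPC4beta and mu-opioid receptor / Also added: DAMGO agonist, submaximal followed by maximal addition / Compound dosing: single final compound concentration of 10 µM / Times: compound pre-incubation 110 s before DAMGO / Detection: Fluo4 calcium flux fluorescence, kinetic read / Replicates: duplicate wells for each compound, averaged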
Short transient receptor potential channel 4 (Mus musculus), sequence (Q9QUQ5 whole entry, looked up): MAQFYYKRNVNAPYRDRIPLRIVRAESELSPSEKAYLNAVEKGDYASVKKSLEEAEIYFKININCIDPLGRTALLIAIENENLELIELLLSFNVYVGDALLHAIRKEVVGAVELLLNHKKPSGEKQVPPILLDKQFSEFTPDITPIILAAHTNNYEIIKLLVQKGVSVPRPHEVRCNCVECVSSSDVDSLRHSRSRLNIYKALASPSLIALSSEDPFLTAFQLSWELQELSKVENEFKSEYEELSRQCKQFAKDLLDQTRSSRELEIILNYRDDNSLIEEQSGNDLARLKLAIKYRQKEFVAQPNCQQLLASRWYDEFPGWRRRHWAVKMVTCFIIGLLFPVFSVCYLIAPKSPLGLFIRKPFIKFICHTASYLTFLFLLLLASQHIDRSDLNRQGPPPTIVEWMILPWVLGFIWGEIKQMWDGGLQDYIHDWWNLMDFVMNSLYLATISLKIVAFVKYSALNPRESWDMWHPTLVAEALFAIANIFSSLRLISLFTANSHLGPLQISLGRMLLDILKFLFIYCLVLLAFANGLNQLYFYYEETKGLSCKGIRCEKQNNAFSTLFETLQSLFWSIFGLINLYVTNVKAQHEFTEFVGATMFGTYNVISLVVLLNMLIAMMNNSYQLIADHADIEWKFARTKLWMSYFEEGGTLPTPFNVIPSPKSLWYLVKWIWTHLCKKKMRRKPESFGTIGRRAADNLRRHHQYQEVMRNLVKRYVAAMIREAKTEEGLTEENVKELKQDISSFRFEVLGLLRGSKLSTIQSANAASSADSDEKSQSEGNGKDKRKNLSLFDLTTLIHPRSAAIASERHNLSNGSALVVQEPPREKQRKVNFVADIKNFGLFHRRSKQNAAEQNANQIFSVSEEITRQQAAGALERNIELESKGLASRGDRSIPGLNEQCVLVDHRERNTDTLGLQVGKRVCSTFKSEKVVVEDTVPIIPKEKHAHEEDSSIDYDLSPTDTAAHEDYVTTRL
With `COC(=O)c1ccccc1NC(=O)c1cnn2cccnc12`, the result was inactive. Still for that read-out and setting: the result for `Cc1cc(Cl)ccc1OC(C)C(=O)Nc1ccccc1N1CCOCC1` (stereo unspecified) reads “inactive”; that for `CC(C(=O)c1ccc(Br)cc1)[n+]1cccc(NC(=O)c2ccccc2)c1` (stereo unspecified), “inactive”. Still for that read-out and setting: the result for `Cn1c(SCCOc2ccccc2F)nc2ccccc2c1=O` reads “inactive”. In the case of `O=C(CN1CCCN(S(=O)(=O)c2ccc(F)cc2)CC1)Nc1ccccc1Br`, the inhibition is 70% (active). In the case of `Cc1c(CCOC(=O)c2ccccc2)sc[n+]1CC(=O)c1ccc(Br)cc1`, the result was inactive. On the same count and under the same terms, the result for `Cc1c(N2C(=O)/C(=C/c3ccccc3)SC2=S)c(=O)n(-c2ccccc2)n1C` reads “inactive”.

Turning to `CCOC(=O)Cc1csc(NC(=O)NC2(C(F)(F)F)Oc3cc(Cl)c(Cl)cc3O2)n1`, the inhibition is 47% (active). As to `CCCn1nc(C(=O)NC2CCCc3ccccc32)c2ccccc2c1=O` (stereo unspecified), the outcome was inactive.

Take `CCOC(=O)c1c(C)n(-c2ccc(C)cc2)c2ccc(OCC(O)CNCC3CCCO3)cc12` (stereo unspecified): the outcome was inactive.

Turning to `O=C(NCCCN1CCN(CCCNC(=O)c2cccc(Cl)c2)CC1)c1cccc(Cl)c1`, the result was inactive. Same read-out and setting: the result for `COC(=O)[C@@]12CCCCN1[C@H](c1ccc(-c3ccc(C(C)=O)cc3)cc1)[C@@H]1C(=O)N(C)C(=O)[C@@H]12` reads “inactive”; that for `Cc1ccc(CNC(=O)CSc2nc(=O)n3ccccc3n2)cc1`, “inactive”. Turning to `CCCCCCc1cc2cc(-c3nnc(-c4ccccc4O)o3)c(=O)oc2cc1O`, the result was inactive.

Turning to `CCCCN(C)CCNC(=O)C1CCCN(S(=O)(=O)c2cccc3nsnc23)C1` (stereo unspecified), the outcome was inactive. On the same count and under the same terms, next, `Cc1cccc(NC(=O)CNC(=O)CN2C(=O)NC3(CCCCC3C)C2=O)c1C` (stereo unspecified): “inactive”.

A word on the inhibition: it is how much of the control response was suppressed.
